Measurements reported in PMC9263996 (iScience, 2022).
“Also recorded” adds a separate entry of the source.

Key:
MaltOBP24 [1] = target: T1, MaltOBP24 (Monochamus alternatus, UniProt A0A1I9HZN3); assay: Competitive fluorescence-binding assay with 1-NPN probe, recombinant MaltOBP24; details: MaltOBP24 Ki (dissociation constant), 1-NPN competition, mean ± SEM
T1 sequence (A0A1I9HZN3 1-169): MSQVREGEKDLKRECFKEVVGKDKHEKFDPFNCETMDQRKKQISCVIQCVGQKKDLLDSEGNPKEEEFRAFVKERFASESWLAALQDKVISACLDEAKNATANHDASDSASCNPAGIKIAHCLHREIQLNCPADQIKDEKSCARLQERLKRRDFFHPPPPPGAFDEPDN

DhelOBP10 [2] = target: T2, DhelOBP10 (Dastarcus helophoroides, UniProt A0A1I9HZP4); assay: Competitive fluorescence-binding assay with 1-NPN probe, recombinant DhelOBP10; details: for Ki: DhelOBP10 Ki (dissociation constant), 1-NPN competition, mean ± SEM
T2 sequence (A0A1I9HZP4 20-220): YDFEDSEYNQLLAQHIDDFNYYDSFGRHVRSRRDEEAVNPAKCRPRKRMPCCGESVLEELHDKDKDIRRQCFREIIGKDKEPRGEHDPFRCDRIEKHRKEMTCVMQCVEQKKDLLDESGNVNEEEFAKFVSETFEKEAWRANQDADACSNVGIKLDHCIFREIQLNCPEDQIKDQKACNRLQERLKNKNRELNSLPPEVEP
How it was run: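 Recombinant signal-peptide-free DhelOBP10 from E. coli (pET-32b; 1 mM IPTG induction, 12 h at 16°C), dialysed into Tris pH 7.4 or 5.0. […] Ligands (1 mM methanol stock) were added to 0–20 μM; Ki = IC50/(1+[1-NPN]/K1-NPN). Mean ± SEM.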

MaltOBP24 [3] = assay: Fluorescence-quenching spectra assay, MaltOBP24; type: binding, Monochamus alternatus; details: for quenching mechanism of the interaction with MaltOBP24: change of Ksv with temperature 289–298 K, neutral pH
DhelOBP10 [4] = target: T2, DhelOBP10; assay: Fluorescence-quenching spectra assay, DhelOBP10; type: binding; details: for ΔS (entropy change): DhelOBP10, pH 7.4; for ΔH (enthalpy change): DhelOBP10, pH 7.4, 289 and 298 K; for Kd: Ka (apparent association constant); for quenching mechanism of the interaction with DhelOBP10: change of Ksv with temperature 289–298 K, neutral pH; for main acting force between ligand and DhelOBP10: from signs of ΔH and ΔS
How it was run: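 Intrinsic fluorescence of 2 μM recombinant DhelOBP10 in 30 mM Tris-HCl (pH 7.4 or 5.0): excitation 289 nm, slits 15/10 nm, scan 300–500 nm. Ligand aliquots came from 1 mM stock, at 289 and 298 K. Ksv and Kq were taken from Stern–Volmer fits, Ka and n from double-log plots, and ΔG, ΔH, ΔS from thermodynamic equations to assign binding force.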

M. alternatus adults = assay: Y-tube olfactometer binary choice assay, M. alternatus adults; type: in vivo, Monochamus alternatus; details: for behavioral response of M. alternatus adults in Y-tube: untreated adults, in words
How it was run: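 Field-collected adults kept singly at 25°C on fresh pine twigs. RNAi: 1 μg dsMaltOBP24 or dsGFP injected into the frons of 4-day-old adults under CO₂ narcosis, with non-injected controls, and tested 4 days later. Y-tube with 40 cm stem, 30 cm arms at 60°, airflow 300 mL/min. Odour was 10 µL of 100-fold paraffin-oil dilution versus paraffin oil. Insects had 5 min; ≥30 per sex, each tested once; Chi-square.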

D. helophoroides adults = assay: Y-tube olfactometer binary choice assay, D. helophoroides adults; type: in vivo, Dastarcus helophoroides; details: for attraction to D. helophoroides after silencing DhelOBP10: RNAi, compared with non-injected and dsGFP controls; for behavioral response of D. helophoroides adults in Y-tube: untreated adults, in words
How it was run: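 Adults reared at 25°C on an artificial diet. RNAi: 4-day-old adults given 300 ng dsDhelOBP10 or dsGFP into the frons, with non-injected controls, and tested 4 days later. Y-tube with 15 cm stem, 12 cm arms at 75°, airflow 300 mL/min per arm. Odour was 10 µL of 100-fold paraffin-oil dilution on filter paper versus paraffin oil. Insects had 5 min; arms swapped; ≥60 insects (30 per sex), each tested once; Chi-square.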

SaveOBP3 = details: fluorescence-binding assays; ref Vandermoten et al., 2011; cited from earlier work
EbalOBP3 = details: fluorescence-binding assays; ref Vandermoten et al., 2011; cited from earlier work

Compound | Ka (apparent association constant) (MaltOBP24 [3]; MaltOBP24, pH 7.4, 289 K) | Kq (bimolecular quenching constant) (MaltOBP24 [3]; MaltOBP24, pH 7.4, 289 K) [M⁻¹ s⁻¹] | Ksv (quenching constant) (MaltOBP24 [3]; MaltOBP24, pH 7.4, 289 K) | Ka (apparent association constant) (MaltOBP24 [3]; MaltOBP24, pH 7.4, 298 K) | Kq (bimolecular quenching constant) (MaltOBP24 [3]; MaltOBP24, pH 7.4, 298 K) [M⁻¹ s⁻¹] | Ksv (quenching constant) (MaltOBP24 [3]; MaltOBP24, pH 7.4, 298 K) | quenching mechanism of the interaction with MaltOBP24 (MaltOBP24 [3]) | ΔS (entropy change) (DhelOBP10 [4]) | Kq (bimolecular quenching constant) (DhelOBP10 [4]; DhelOBP10, pH 7.4, 289 K) [M⁻¹ s⁻¹] | Ksv (quenching constant) (DhelOBP10 [4]; DhelOBP10, pH 7.4, 289 K) | n (number of binding sites) (DhelOBP10 [4]; DhelOBP10, pH 7.4, 289 K) | ΔG (free energy change) (DhelOBP10 [4]; DhelOBP10, pH 7.4, 289 K) | Kq (bimolecular quenching constant) (DhelOBP10 [4]; DhelOBP10, pH 7.4, 298 K) [M⁻¹ s⁻¹] | Ksv (quenching constant) (DhelOBP10 [4]; DhelOBP10, pH 7.4, 298 K) | n (number of binding sites) (DhelOBP10 [4]; DhelOBP10, pH 7.4, 298 K) | ΔG (free energy change) (DhelOBP10 [4]; DhelOBP10, pH 7.4, 298 K) | quenching mechanism of the interaction with DhelOBP10 (DhelOBP10 [4]) | behavioral response of M. alternatus adults in Y-tube (M. alternatus adults) | attraction to D. helophoroides after silencing DhelOBP10 (D. helophoroides adults) | behavioral response of D. helophoroides adults in Y-tube (D. helophoroides adults) | also measured
CC1=CCC2C(C1)C2(C)C (stereo not drawn) [3-carene] | 9,394,307.39 L·mol^−1 | 2.4156e+12 | 24,156 ± 442.5 L·mol^−1 | 3,347,243.70 L·mol^−1 | 1.8949e+12 | 18,949 ± 876.5 L·mol^−1 | static quenching | 42.1 J/(mol·K) | 3.524e+11 | 3,524 ± 122.4 L·mol^−1 | 0.9999 ± 0.0605 | −19,760.09 J·mol^−1 | 2.97e+11 | 2,970 ± 15.32 L·mol^−1 | 0.9088 ± 0.0218 | −17,960.72 J·mol^−1 | static quenching | did not affect their behavior | significantly lower attraction index | significant preference | Ki (MaltOBP24 [1]; pH5.0): 23.5 ± 2.33 µM; Ki (MaltOBP24 [1]; pH7.4): 3.31 ± 0.68 µM; Ki (DhelOBP10 [2]; pH5.0): 13.9 ± 2.91 µM; Ki (DhelOBP10 [2]; pH7.4): 14.5 ± 2.61 µM; ΔH (enthalpy change) (DhelOBP10 [4]): −7,595.91 J·mol^−1; Kd (DhelOBP10 [4]; DhelOBP10, pH 7.4, 289 K): 268 µM; Kd (DhelOBP10 [4]; DhelOBP10, pH 7.4, 298 K): 711 µM; main acting force between ligand and DhelOBP10 (DhelOBP10 [4]): electrostatic force
C=CC(=C)CC/C=C(\C)CCC=C(C)C [(E)-β-farnesene] |  |  |  |  |  |  |  |  |  |  |  |  |  |  |  |  |  |  |  |  | affinity with SaveOBP3 (SaveOBP3): high affinity; affinity with EbalOBP3 (EbalOBP3): high affinity
C=C(C)[C@H]1CC=C(C)CC1 [R-(+)-limonene] |  |  |  |  |  |  | dynamic quenching | 0.01114 kcal/mol | 6.287e+11 | 6,287 ± 91.45 L·mol^−1 | 0.9715 ± 0.0292 | −20,458.37 J·mol^−1 | 4.016e+11 | 4,016 ± 108.1 L·mol^−1 | 0.9324 ± 0.0422 | −18,738.30 J·mol^−1 | static quenching | did not affect their behavior | not altered | significant preference | ligand-binding affinity with DhelOBP10 (class) (DhelOBP10 [2]; fluorescence binding combined with quenching): high (high if the Ki values <20 μM); Ka (apparent association constant) (DhelOBP10 [4]; DhelOBP10, pH 7.4, 289 K): 4,986.95 L·mol^−1; ΔH (enthalpy change) (DhelOBP10 [4]): −6,986.94 J·mol^−1; Ka (apparent association constant) (DhelOBP10 [4]; DhelOBP10, pH 7.4, 298 K): 1,925.95 L·mol^−1
(+)-fenchone | 3,312,799.36 L·mol^−1 | 2.4531e+12 | 24,531 ± 303.9 L·mol^−1 | 2,154,595.09 L·mol^−1 | 1.4813e+12 | 14,813 ± 141.8 L·mol^−1 | static quenching | 0.01694 kcal/mol | 3.742e+11 | 3,742 ± 92.59 L·mol^−1 | 0.9404 ± 0.0271 | −18,347.45 J·mol^−1 | 2.913e+11 | 2,913 ± 190.8 L·mol^−1 | 0.9471 ± 0.0676 | −18,846.32 J·mol^−1 | static quenching | significantly attracted; also recorded: could attract adults | significantly decreased | significantly attracted; also recorded: significant preference | Ka (apparent association constant) (DhelOBP10 [4]; DhelOBP10, pH 7.4, 289 K): 2,071.51 L·mol^−1; Ka (apparent association constant) (DhelOBP10 [4]; DhelOBP10, pH 7.4, 298 K): 2,011.77 L·mol^−1; main acting force between ligand and DhelOBP10 (DhelOBP10 [4]): hydrophobic; attraction index to M. alternatus after silencing MaltOBP24 (M. alternatus adults; RNAi, compared with non-injected and dsGFP controls): significantly decreased
